From ChEMBL document CHEMBL4689842, “EUbOPEN Chemogenomics Library wave 1” (2021)

Test system: HEK-293T
Experiment: Multiplex assay against HEK293T;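 for Population Tubulin-Different-Phenotype (%): share of the cells with healthy nuclei that show this phenotype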
Format: toxicity, cell-based
Details: human
Summary of the method: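 Four dyes were applied at seeding to live cells: Hoechst33342, BioTracker Green Microtubule Cytoskeleton Dye, MitoTracker Red and Annexin V Alexa Fluor 680. Imaging after compound addition used a CQ1 microscope at 37°C and 5% CO2. CellPathfinder machine-learning gating then sorted cells into Hoechst high-intensity objects or normal cells, normal cells into healthy, pyknosed or fragmented nuclei, and pyknosed cells into mitotic or apoptotic, with tubulin, mitochondrial-mass and membrane-permeability phenotypes given as per cents of healthy-nucleus cells.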

[1] = 12 h, 1 µM, compound concentration 1 uM, replicate 1
[2] = 12 h, 1 µM, compound concentration 1 uM, replicate 2
[3] = 12 h, 10 µM, compound concentration 10 uM, replicate 1
[4] = 12 h, 10 µM, compound concentration 10 uM, replicate 2
[5] = 24 h, 1 µM, compound concentration 1 uM, replicate 1
[6] = 24 h, 1 µM, compound concentration 1 uM, replicate 2
[7] = 24 h, 10 µM, compound concentration 10 uM, replicate 1
[8] = 24 h, 10 µM, compound concentration 10 uM, replicate 2
[9] = 48 h, 1 µM, compound concentration 1 uM, replicate 1
[10] = 48 h, 1 µM, compound concentration 1 uM, replicate 2
[11] = 48 h, 10 µM, compound concentration 10 uM, replicate 1
[12] = 48 h, 10 µM, compound concentration 10 uM, replicate 2

Cc1ccc(C(=O)Nc2cccc(C(F)(F)F)c2)cc1Nc1nc(-c2cccnc2)nc2c1cnn2C
Population Apoptotic (%) [1]: 63%
Population Fragmented Nuclei (%) [1]: 15%
Population Healthy Nuclei (%) [1]: 33%
Population Hoechst High Intensity Objects (%) [1]: 19%
Population Membrane Permeable-Phenotype (%) [1]: 1%
Population Mitochondria Different-Phenotype (%) [1]: 94%
Population Mitotic Cells (%) [1]: 36%
Population Normal (%) [1]: 80%
Population Pyknosed Nuclei (%) [1]: 50%
Population Tubulin-Different-Phenotype (%) [1]: 94%
Total Cell Count [1]: 318
Population Apoptotic (%) [2]: 27%
Population Fragmented Nuclei (%) [2]: 7%
Population Healthy Nuclei (%) [2]: 25%
Population Hoechst High Intensity Objects (%) [2]: 9%
Population Membrane Permeable-Phenotype (%) [2]: 7%
Population Mitochondria Different-Phenotype (%) [2]: 52%
Population Mitotic Cells (%) [2]: 72%
Population Normal (%) [2]: 90%
Population Pyknosed Nuclei (%) [2]: 66%
Population Tubulin-Different-Phenotype (%) [2]: 89%
Total Cell Count [2]: 162
Population Apoptotic (%) [3]: 86%
Population Fragmented Nuclei (%) [3]: 16%
Population Healthy Nuclei (%) [3]: 7%
Population Hoechst High Intensity Objects (%) [3]: 19%
Population Membrane Permeable-Phenotype (%) [3]: 8%
Population Mitochondria Different-Phenotype (%) [3]: 91%
Population Mitotic Cells (%) [3]: 13%
Population Normal (%) [3]: 80%
Population Pyknosed Nuclei (%) [3]: 75%
Population Tubulin-Different-Phenotype (%) [3]: 91%
Total Cell Count [3]: 200
Population Apoptotic (%) [4]: 78%
Population Fragmented Nuclei (%) [4]: 5%
Population Healthy Nuclei (%) [4]: 13%
Population Hoechst High Intensity Objects (%) [4]: 5%
Population Membrane Permeable-Phenotype (%) [4]: 4%
Population Mitochondria Different-Phenotype (%) [4]: 96%
Population Mitotic Cells (%) [4]: 21%
Population Normal (%) [4]: 94%
Population Pyknosed Nuclei (%) [4]: 81%
Population Tubulin-Different-Phenotype (%) [4]: 92%
Total Cell Count [4]: 190
Population Apoptotic (%) [5]: 64%
Population Fragmented Nuclei (%) [5]: 14%
Population Healthy Nuclei (%) [5]: 38%
Population Hoechst High Intensity Objects (%) [5]: 16%
Population Membrane Permeable-Phenotype (%) [5]: 2%
Population Mitochondria Different-Phenotype (%) [5]: 92%
Population Mitotic Cells (%) [5]: 35%
Population Normal (%) [5]: 83%
Population Pyknosed Nuclei (%) [5]: 46%
Population Tubulin-Different-Phenotype (%) [5]: 90%
Total Cell Count [5]: 330
Population Apoptotic (%) [6]: 51%
Population Fragmented Nuclei (%) [6]: 7%
Population Healthy Nuclei (%) [6]: 43%
Population Hoechst High Intensity Objects (%) [6]: 6%
Population Membrane Permeable-Phenotype (%) [6]: 11%
Population Mitochondria Different-Phenotype (%) [6]: 64%
Population Mitotic Cells (%) [6]: 48%
Population Normal (%) [6]: 93%
Population Pyknosed Nuclei (%) [6]: 48%
Population Tubulin-Different-Phenotype (%) [6]: 97%
Total Cell Count [6]: 172
Population Apoptotic (%) [7]: 89%
Population Fragmented Nuclei (%) [7]: 16%
Population Healthy Nuclei (%) [7]: 10%
Population Hoechst High Intensity Objects (%) [7]: 22%
Population Membrane Permeable-Phenotype (%) [7]: 0%
Population Mitochondria Different-Phenotype (%) [7]: 100%
Population Mitotic Cells (%) [7]: 10%
Population Normal (%) [7]: 77%
Population Pyknosed Nuclei (%) [7]: 72%
Population Tubulin-Different-Phenotype (%) [7]: 100%
Total Cell Count [7]: 225
Population Apoptotic (%) [8]: 85%
Population Fragmented Nuclei (%) [8]: 5%
Population Healthy Nuclei (%) [8]: 24%
Population Hoechst High Intensity Objects (%) [8]: 4%
Population Membrane Permeable-Phenotype (%) [8]: 4%
Population Mitochondria Different-Phenotype (%) [8]: 95%
Population Mitotic Cells (%) [8]: 14%
Population Normal (%) [8]: 95%
Population Pyknosed Nuclei (%) [8]: 70%
Population Tubulin-Different-Phenotype (%) [8]: 95%
Total Cell Count [8]: 205
Population Apoptotic (%) [9]: 52%
Population Fragmented Nuclei (%) [9]: 21%
Population Healthy Nuclei (%) [9]: 45%
Population Hoechst High Intensity Objects (%) [9]: 15%
Population Membrane Permeable-Phenotype (%) [9]: 4%
Population Mitochondria Different-Phenotype (%) [9]: 74%
Population Mitotic Cells (%) [9]: 47%
Population Normal (%) [9]: 84%
Population Pyknosed Nuclei (%) [9]: 33%
Population Tubulin-Different-Phenotype (%) [9]: 88%
Total Cell Count [9]: 371
Population Apoptotic (%) [10]: 47%
Population Fragmented Nuclei (%) [10]: 6%
Population Healthy Nuclei (%) [10]: 63%
Population Hoechst High Intensity Objects (%) [10]: 9%
Population Membrane Permeable-Phenotype (%) [10]: 8%
Population Mitochondria Different-Phenotype (%) [10]: 43%
Population Mitotic Cells (%) [10]: 52%
Population Normal (%) [10]: 90%
Population Pyknosed Nuclei (%) [10]: 30%
Population Tubulin-Different-Phenotype (%) [10]: 96%
Total Cell Count [10]: 230
Population Apoptotic (%) [11]: 86%
Population Fragmented Nuclei (%) [11]: 23%
Population Healthy Nuclei (%) [11]: 15%
Population Hoechst High Intensity Objects (%) [11]: 20%
Population Membrane Permeable-Phenotype (%) [11]: 6%
Population Mitochondria Different-Phenotype (%) [11]: 100%
Population Mitotic Cells (%) [11]: 13%
Population Normal (%) [11]: 79%
Population Pyknosed Nuclei (%) [11]: 60%
Population Tubulin-Different-Phenotype (%) [11]: 96%
Total Cell Count [11]: 258
Population Apoptotic (%) [12]: 89%
Population Fragmented Nuclei (%) [12]: 8%
Population Healthy Nuclei (%) [12]: 29%
Population Hoechst High Intensity Objects (%) [12]: 7%
Population Membrane Permeable-Phenotype (%) [12]: 1%
Population Mitochondria Different-Phenotype (%) [12]: 93%
Population Mitotic Cells (%) [12]: 10%
Population Normal (%) [12]: 92%
Population Pyknosed Nuclei (%) [12]: 61%
Population Tubulin-Different-Phenotype (%) [12]: 93%
Total Cell Count [12]: 209
